697 NFkB inh: lowers PMA/ionomycin-induced NF-kB signal in 697 B cells | hit rate 0.33% among 330,000 | inhibition, % at 4 µM | 697 B-cell NF-kB luciferase reporter, 16 h | AID 435022; in the data active = inhibition above about 35%
IMP-1 inhibitor: inhibitors of Pseudomonas aeruginosa IMP-1 metallo-beta-lactamase; purified IMP-1, nitrocefin hydrolysis, epi-absorbance fluorescence; inhibition, % at 5.6 µM; hit rate 0.45% among 290,000;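 active = inhibition above the mean plus 3 SD of all compounds in the same screening run, cut at about 4.5% in these data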
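Test system: recombinant IMP-1 enzyme, purified / Medium: HEPES buffer pH 7.1 with ZnSO4 and Brij 35 / Doses: single dose, 5.6 µM / Times: 25 °C, 15 min preincubation, 25 min reaction / Detection: Epi-absorbance via hydrolysed-nitrocefin quenching of white-plate fluorescence, 480/530 nm, EDTA stop / Evaluation: percent inhibition from optical density relative to buffer-blank wells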
Mdm2 MdmX PPI: inhibitors of human Mdm2/MdmX interaction; AID 485346; hit rate 3% among 330,000; SaOS-2 split-luciferase Mdm2/MdmX complementation, luminescence; inhibition, % at 8 µM; O15151+Q00987;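 active = inhibition of at least 50% at 8 µM in the primary screen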
Target sequence (O15151 whole entry, looked up): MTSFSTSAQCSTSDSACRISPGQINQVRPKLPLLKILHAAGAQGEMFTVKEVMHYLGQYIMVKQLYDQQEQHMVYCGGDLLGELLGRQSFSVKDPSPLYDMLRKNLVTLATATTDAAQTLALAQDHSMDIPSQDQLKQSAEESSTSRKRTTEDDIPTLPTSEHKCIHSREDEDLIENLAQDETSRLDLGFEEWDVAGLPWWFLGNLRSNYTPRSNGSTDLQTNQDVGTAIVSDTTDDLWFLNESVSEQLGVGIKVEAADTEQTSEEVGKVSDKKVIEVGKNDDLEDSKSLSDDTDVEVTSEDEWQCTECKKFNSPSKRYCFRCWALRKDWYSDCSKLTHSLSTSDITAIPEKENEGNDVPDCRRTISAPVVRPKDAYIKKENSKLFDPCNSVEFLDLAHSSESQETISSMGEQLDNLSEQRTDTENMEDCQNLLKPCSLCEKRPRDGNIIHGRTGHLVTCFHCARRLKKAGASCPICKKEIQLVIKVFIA
Target sequence (Q00987 whole entry, looked up): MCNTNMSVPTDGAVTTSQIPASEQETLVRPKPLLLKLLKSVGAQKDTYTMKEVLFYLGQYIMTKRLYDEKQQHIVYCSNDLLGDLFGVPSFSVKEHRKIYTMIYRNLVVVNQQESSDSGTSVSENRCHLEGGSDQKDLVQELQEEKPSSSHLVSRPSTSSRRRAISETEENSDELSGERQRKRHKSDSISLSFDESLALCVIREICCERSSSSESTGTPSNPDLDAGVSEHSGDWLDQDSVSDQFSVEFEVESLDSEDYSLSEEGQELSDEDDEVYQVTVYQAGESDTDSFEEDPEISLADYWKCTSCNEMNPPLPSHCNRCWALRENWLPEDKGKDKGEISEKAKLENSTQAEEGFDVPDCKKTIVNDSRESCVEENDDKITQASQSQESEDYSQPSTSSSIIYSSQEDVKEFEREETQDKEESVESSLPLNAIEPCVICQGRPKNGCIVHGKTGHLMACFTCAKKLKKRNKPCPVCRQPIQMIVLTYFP
aSyn UTR inh: 5' untranslated region of α-synuclein, MLPCN primary screen; hit rate 0.82% among 300,000; AID 1813; inhibition, % (tested at 7.5 µM); alpha-synuclein 5'UTR reporter, inhibitor activity; in the data active = inhibition above about 60%; inconclusive = no clear call, values can overlap the other calls;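 also: H4 neuroglioblastoma cells stably carrying SNCA 5'UTR luciferase fusion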
Jurkat NFkB inh: inhibitors of the PMA/ionomycin-induced NF-kB reporter in Jurkat cells; PMA/ionomycin-induced NF-kB luciferase reporter, luminescence; AID 435003; hit rate 0.53% among 330,000; inhibition, % at 4 µM; in the data active = inhibition above about 50%
VIM-2 inh: inhibitors of Pseudomonas aeruginosa VIM-2 metallo-beta-lactamase; hit rate 0.89% among 290,000; inhibition, % at 5.6 µM; purified VIM-2, nitrocefin hydrolysis, epi-absorbance fluorescence;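 active = inhibition above the mean of all tested compounds plus 3 SD, cutoff set per screening run, cut at about 7.5% in these data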;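 also: red hydrolysis product quenches plate fluorescence so inhibitors raise well fluorescence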
Mdm2-MdmX conf: human Mdm2/MdmX binding inhibition, confirmed; shares compounds with Mdm2 MdmX PPI; luminescent assay; inhibition, % at 8 µM; hit rate 55% among 10,000; in the data active = inhibition above about 40%
FLuc counter: inhibits full-length luciferase, flagging false Mdm2/MdmX hits | shares compounds with Mdm2 MdmX PPI | SaOS-2 full-length luciferase counterscreen, luminescence | inhibition, % at 8 µM | hit rate 77% among 6,200 | AID 504607;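 active = mean inhibition at 8 µM reaching about 37%, which flags the compound as non-specific, limit read from the data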;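 also: p53-null SaOS-2 cells with luciferase driven by a doxycycline-inducible promoter; compound on cells about two nights before reading with doxycycline added after day one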
Large screens that a line does not name were inactive (follow-up assays come after a bar, where shown). Hits are enriched below; roughly 4.7% of the tested compounds scored in any of these assays.

CCN(CC)S(=O)(=O)c1ccc(N=Nc2cc(C)cc(Br)c2O)cc1	none (no result: IMP-1 inhibitor, VIM-2 inh)
O=C(Nc1ccc2ccccc2n1)c1ccc(Cl)cc1	none
COc1cc(N=c2c([N+](=O)[O-])nn(-c3ccc4c(c3)OCCO4)n2O)cc(OC)c1	Mdm2 MdmX PPI 59 | Mdm2-MdmX conf inactive
Oc1ccc(Br)cc1-c1cc(-c2ccccc2)n[nH]1	none
COc1ccc(-c2csc(NC(=O)c3ccccc3NS(=O)(=O)c3ccc(C)cc3)n2)cc1	Mdm2 MdmX PPI 83 | Mdm2-MdmX conf 65 | FLuc counter 54
Cc1cc(C)c(S(=O)(=O)/N=C2\C=C(Nc3ccc(C(=O)O)cc3)C(=O)c3ccccc32)c(C)c1	Mdm2 MdmX PPI 78 | Mdm2-MdmX conf 68 | FLuc counter 51
COC(=O)c1ccccc1NC(=O)CSc1nnc(-c2ccc(C)cc2)o1	none (no result: 697 NFkB inh, Mdm2 MdmX PPI, Jurkat NFkB inh)
Cc1ccc(NC(=O)COc2coc(CN3CCc4ccccc43)cc2=O)cc1Cl	Mdm2 MdmX PPI 62 (no result: IMP-1 inhibitor, VIM-2 inh) | Mdm2-MdmX conf inactive
O=c1c2cccnc2[nH]c(=S)n1CCC1=CCCCC1	Mdm2 MdmX PPI 63.0 | Mdm2-MdmX conf inactive
Cc1cccc(-n2c(-c3ccncc3)n[nH]c2=S)c1	none
CCN(c1ccccc1)S(=O)(=O)c1ccc(C(=O)N2CCN(c3ccccc3)CC2)cc1	none (no result: IMP-1 inhibitor, aSyn UTR inh, VIM-2 inh)
CN(C)C(=O)c1cccc(-c2csc(N3CCC(C(N)=O)CC3)n2)c1	none (no result: IMP-1 inhibitor, aSyn UTR inh, VIM-2 inh)
O=C1C(Cl)=C(NCCN2CCCCC2)C(=O)c2ccccc21	Mdm2 MdmX PPI 98.9, aSyn UTR inh inconclusive | Mdm2-MdmX conf inactive
O=C1C(Cc2ccccc2)Nc2ncnc(N3CCc4ccccc4C3)c2N1Cc1ccc(Cl)cc1 (configuration not stated)	Mdm2 MdmX PPI 56 (no result: IMP-1 inhibitor, VIM-2 inh) | Mdm2-MdmX conf 49 | FLuc counter 57
COc1cccc(CNC(=O)CSc2nnc3c(n2)[nH]c2ccccc23)c1	none
CCSc1nnc(NC(=O)NC(CC)(C(F)(F)F)C(F)(F)F)s1	Mdm2 MdmX PPI 90.0 | Mdm2-MdmX conf inactive | FLuc counter 64.1
CCCNC(=O)c1onc(CSc2ccc(Cl)cc2)c1C(=O)NCCC(C)C	none (no result: IMP-1 inhibitor, VIM-2 inh)
CN1C(=O)Nc2cccc3cccc1c23	Mdm2 MdmX PPI 52 | Mdm2-MdmX conf inactive
COc1ccccc1NC(=O)CSc1nnc(C)n1Cc1ccccc1	none
CC1(C)Cc2ccccc2C2=NNC(=O)C2=N1	Mdm2 MdmX PPI 86 | Mdm2-MdmX conf 65 | FLuc counter inactive
COc1ccc(-c2nn(-c3ccccc3)cc2/C=N/Nc2ccc(S(N)(=O)=O)cc2[N+](=O)[O-])cc1OC	Mdm2 MdmX PPI 65 | Mdm2-MdmX conf inactive
O=C(CC(=O)c1c(F)cccc1Cl)c1ccccc1O	none
CSc1nc(Oc2ccc3ccccc3c2)c2ccccc2n1	Mdm2 MdmX PPI 55 | Mdm2-MdmX conf inactive
CCOC(=O)c1c(C)[nH]c(C(=O)CSc2nnc(-c3cccs3)n2Cc2ccccc2)c1C	Mdm2 MdmX PPI 65 | Mdm2-MdmX conf 42 | FLuc counter 40
Cc1ccc2c(c1)c1c(n2CC(O)Cn2c(C)nc3ccccc32)/C(=N\O)CCC1 (configuration not stated)	Mdm2 MdmX PPI 60 | Mdm2-MdmX conf inactive
CCCC(=O)NC(NC(=S)Nc1ccc(N=Nc2ccccc2)cc1)C(Cl)(Cl)Cl (configuration not stated)	Mdm2 MdmX PPI 86.2 | Mdm2-MdmX conf 89.1 | FLuc counter inactive
Cc1ccc(-c2c(C#N)c(N)n3c(nc4ccccc43)c2C#N)cc1	Mdm2 MdmX PPI 77 | Mdm2-MdmX conf 55 | FLuc counter 58
COc1ccc(Nc2nc(C)cc(-c3cc(-c4ccccc4)on3)n2)cc1	Mdm2 MdmX PPI 68 (no result: IMP-1 inhibitor, VIM-2 inh) | Mdm2-MdmX conf 50 | FLuc counter 83
COc1ccc(CNCCC(c2ccc(F)cc2)c2ccc(OC(C)C)cc2)cc1OC (configuration not stated)	Mdm2 MdmX PPI 93 | Mdm2-MdmX conf inactive | FLuc counter 76
N/C(Cc1ccc([N+](=O)[O-])cc1)=N\OC(=O)c1ccc(Br)cc1	none
CC(=O)c1c(C)[nH]c(C(=O)CSc2nnc(-c3ccco3)n2Cc2ccccc2)c1C	none
O=C(Nc1ccc(F)cc1F)c1csc(-c2ccccc2)n1	none
Cc1ccc([N+](=O)[O-])cc1N(CC(=O)Nc1ccc(S(=O)(=O)Nc2cccc(C(F)(F)F)c2)cc1)S(C)(=O)=O	Mdm2 MdmX PPI 55 | Mdm2-MdmX conf 45 | FLuc counter 39
CSCCC(NS(=O)(=O)c1ccc(C)cc1)C(=O)N1CC=C(c2ccccc2)CC1 (configuration not stated)	none (no result: IMP-1 inhibitor, VIM-2 inh)
COc1ccc(N2CCN(S(=O)(=O)c3cn(C)cn3)CC2)cc1	none
COc1ccc(NC(=O)Cc2nnc(SCC(=O)c3ccc(F)cc3)n2C)cc1	none
O=C(CCN1CCN(C(c2ccccc2)c2ccccc2)CC1)N/N=C/c1ccc(O)cc1O	Mdm2 MdmX PPI 60 | Mdm2-MdmX conf 69 | FLuc counter 37
COc1ccc(/C=N/Nc2nonc2N)cc1OC	Mdm2 MdmX PPI 51 | Mdm2-MdmX conf inactive
Cc1ccc(C(=O)c2coc3ccc(O)c(Cl)c23)cc1	none
CN(C)CCCNc1cc(C(C)(C)C)nc2c(-c3ccccc3)cnn12	Mdm2 MdmX PPI 100.2 | Mdm2-MdmX conf 52.5 | FLuc counter 72.4
Clc1cc2cccnc2c2ncccc12	Mdm2 MdmX PPI 77 (no result: IMP-1 inhibitor, aSyn UTR inh, VIM-2 inh) | Mdm2-MdmX conf 81 | FLuc counter inactive
Cc1ccn2c(=O)nc(SCC(=O)N3N=C(c4cccs4)CC3c3ccc(F)cc3)nc2c1 (configuration not stated)	none (no result: IMP-1 inhibitor, VIM-2 inh)
CNC(=O)c1ccc(-c2sc3nc(N4CCOCC4)c4c(c3c2N)CC(C)(C)OC4)o1	Mdm2 MdmX PPI 61 | Mdm2-MdmX conf inactive
O=C(NC(=S)N1CCN(c2ccccc2)CC1)c1ccc(S(=O)(=O)N2CCOCC2)cc1	none
Cc1ccc2[nH]c(C(=O)N/N=C/c3ccccc3O)c(C)c2c1	Mdm2 MdmX PPI 59 | Mdm2-MdmX conf 78 | FLuc counter inactive
Cc1ccc(-c2nc(-c3ccccc3)no2)c(Cl)c1	Mdm2 MdmX PPI 52, aSyn UTR inh 95 | Mdm2-MdmX conf 62 | FLuc counter 163
CSc1nc(Sc2ccccc2Cl)c2ccccc2n1	Mdm2 MdmX PPI 53 | Mdm2-MdmX conf 46 | FLuc counter 55

Screening results as filed in PubChem.
